UPR CHOP act: apoptotic UPR (CHOP) activation. CHO-CHOP luciferase reporter, luminescence; percent of tunicamycin response over DMSO baseline. actives 0.34% (n = 330,000). activation, % at 10 µM;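 active = at 10 µM dose, activation of 40% or more, normalized to positive control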
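System: CHO CHOP reporter cells. Amount: 500 cells per well. Buffer or medium: F12 medium, 10% FBS. Compound dosing: one dose, 10 µM in 0.5% DMSO. Incubation: 6 h compound exposure at 37 °C after overnight seeding. Technique: Steady-Glo luciferase luminescence. Benchmarks: tunicamycin and DMSO controls.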
Apaf1 inhib: inhibitors of human Apaf-1 apoptosome; O14727; reconstituted apoptosome caspase-3 activity, DEVD-Rh110 fluorescence; inhibition, % at 20 µM; actives 0.71% (n = 330,000); active = inhibition of at least 40% at 20 µM
Target sequence (O14727 whole entry, looked up): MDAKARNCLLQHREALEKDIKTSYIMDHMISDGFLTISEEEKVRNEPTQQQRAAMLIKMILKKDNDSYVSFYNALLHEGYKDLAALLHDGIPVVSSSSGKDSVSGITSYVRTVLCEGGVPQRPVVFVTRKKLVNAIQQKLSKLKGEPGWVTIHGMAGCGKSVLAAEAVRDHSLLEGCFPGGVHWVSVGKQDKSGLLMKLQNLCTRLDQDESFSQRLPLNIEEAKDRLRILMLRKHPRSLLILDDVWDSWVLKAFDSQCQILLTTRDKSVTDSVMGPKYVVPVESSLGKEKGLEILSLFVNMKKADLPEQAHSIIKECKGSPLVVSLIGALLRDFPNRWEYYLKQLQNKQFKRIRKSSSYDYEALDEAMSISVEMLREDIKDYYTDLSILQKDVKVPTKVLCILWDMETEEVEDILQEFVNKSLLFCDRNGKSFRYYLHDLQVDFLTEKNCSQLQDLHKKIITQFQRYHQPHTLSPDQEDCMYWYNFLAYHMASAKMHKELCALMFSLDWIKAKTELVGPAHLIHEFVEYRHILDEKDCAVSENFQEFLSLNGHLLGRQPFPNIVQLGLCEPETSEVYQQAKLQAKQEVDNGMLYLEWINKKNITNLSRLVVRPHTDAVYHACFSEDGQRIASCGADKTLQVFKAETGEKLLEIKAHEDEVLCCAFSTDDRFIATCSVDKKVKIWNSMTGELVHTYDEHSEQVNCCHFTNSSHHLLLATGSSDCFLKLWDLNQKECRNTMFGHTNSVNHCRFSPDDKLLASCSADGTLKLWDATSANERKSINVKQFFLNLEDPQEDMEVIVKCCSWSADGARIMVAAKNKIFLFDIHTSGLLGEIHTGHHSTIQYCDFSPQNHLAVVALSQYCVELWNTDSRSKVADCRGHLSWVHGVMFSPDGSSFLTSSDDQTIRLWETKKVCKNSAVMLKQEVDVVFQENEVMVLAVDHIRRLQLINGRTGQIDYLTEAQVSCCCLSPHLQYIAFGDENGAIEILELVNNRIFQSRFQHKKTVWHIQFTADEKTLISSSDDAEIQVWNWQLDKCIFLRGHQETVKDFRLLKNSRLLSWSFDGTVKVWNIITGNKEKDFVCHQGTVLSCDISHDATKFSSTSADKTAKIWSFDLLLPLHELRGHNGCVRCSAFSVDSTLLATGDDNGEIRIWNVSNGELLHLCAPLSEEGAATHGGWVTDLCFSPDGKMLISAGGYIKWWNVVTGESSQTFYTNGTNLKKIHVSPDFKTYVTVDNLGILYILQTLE
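Medium: Hepes buffer, pH 7.5 / System: biochemical Apaf-1 apoptosome reconstitution / Measured by: Rh110 fluorescence, excitation 480 nm, emission 540 nm / Times: compound with Apaf-1, dATP, procaspase-3 30 min, then 50 min reaction, room temperature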
Mdm2 MdmX PPI: disrupts the human Mdm2-MdmX interaction; inhibition, % at 8 µM; SaOS-2 split-luciferase Mdm2/MdmX complementation, luminescence; O15151+Q00987; actives 3% (n = 330,000);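 active = inhibition of at least 50% at 8 µM in the primary screen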
UPR XBP1 act: activators of adaptive arm of unfolded protein response (XBP1). activation, % at 20 µM. AID 463104. actives 0.33% (n = 330,000). CHO-XBP1 luciferase reporter, IRE1-XBP1 UPR activation, luminescence; percent of tunicamycin response, DMSO as zero;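 active = versus positive control, 20 µM dose yields 30% or more activation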
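Material – CHO cell line with stable XBP1 luciferase reporter · Buffer or medium – F12 plus 10% FBS · Compound – single point, 20 µM final compound, 1% DMSO · Schedule – 16-18 h cell attachment at 37 °C, then 6 h compound exposure · Signal – Steady-Glo luminescence read · Benchmarks – high control tunicamycin 10 µg/mL final, low control DMSO vehicle only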
UBC13 polyUb: human UBC13 polyubiquitination inhibition | P61088 | inhibition, % at 20 µM | UBC13 polyubiquitin chain formation, TR-FRET | AID 485273 | actives 0.47% (n = 330,000); in the data active = inhibition above about 45%, passing the limit was not always enough; inconclusive = no clear call, values can overlap the other calls
Apaf-1 inh conf: confirmation of Apaf-1 inhibitors | shares compounds with Apaf1 inhib | reconstituted apoptosome, caspase-3 DEVD-Rh110 fluorescence | inhibition, % at 20 µM | actives 25% (n = 1,800);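 active = mean inhibition of at least 40% at 20 µM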
Rh110 interf inh: interferes with Rh110 fluorescence, flagging false Apaf-1 inhibitors; shares compounds with Apaf1 inhib; Rh110 fluorescence interference, quenched caspase reaction; activation (fluorescence interference), % at 20 µM; 1,800 tested, under 10 active;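 active = signal rise of 40% or more at 20 µM, treated as a fluorescence artifact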
Fluor interf inh: Apaf-1 inhibitor counter-screen fluorescence artifact | shares compounds with Apaf1 inhib | fluorescence interference counterscreen, Apaf-1 assay format | IC50, µM | 460 tested, under 10 active; call rule not given here
Large screens that a line does not name were inactive (follow-up assays come after a bar, where shown); ! = repeats disagree. This is a sample that favours compounds with a hit; in the whole collection about 4.1% have one here.

CC(=O)NCCn1c(SCc2ccc(C)cc2C)nc2ccccc2c1=O	none
CC(=O)N1CCn2c3c(c(=O)c4cc(C)ccc42)CCC31 (stereo unspecified)	Apaf1 inhib 73 | Apaf-1 inh conf inactive | Rh110 interf inh inactive
Cc1ccc(N=C2NC(=O)c3cc([N+](=O)[O-])ccc32)cc1	none
O=C(CCc1ccccc1)NNc1cc(N2CCCCC2)nc(N2CCCCC2)n1	Apaf1 inhib 60 | Apaf-1 inh conf 44 | Rh110 interf inh inactive | Fluor interf inh inactive
c1ccc(CC2CCN(c3nc4ccccc4n4nnnc34)CC2)cc1	Apaf1 inhib 58 | Apaf-1 inh conf inactive | Rh110 interf inh inactive
CC1c2cc3c(cc2CCN1C(=O)c1cccc(F)c1)OCCCO3 (stereo unspecified)	none
O=C(NCCCN1CCOCC1)c1cc(S(=O)(=O)N2CCOCC2)ccc1Cl	none
COc1ccc(NC(=O)c2c[nH]n3c(=O)cc(C4CCN(C(=O)OC(C)(C)C)CC4)nc23)cc1Cl	Apaf1 inhib 42 | Apaf-1 inh conf inactive | Rh110 interf inh inactive
Cc1ccc(-c2ccc(/C=N\NC(=O)C3C(=O)NCC3c3ccccc3)o2)cc1Cl (stereo unspecified)	Apaf1 inhib 43 | Apaf-1 inh conf inactive | Rh110 interf inh inactive
O=C(OCc1nnc(-c2ccccc2)o1)c1ccc([N+](=O)[O-])s1	Apaf1 inhib 47 | Apaf-1 inh conf inactive | Rh110 interf inh inactive
CC(=O)NC1=C(N(C)C2CCS(=O)(=O)C2)C(=O)c2ccccc2C1=O (stereo unspecified)	Apaf1 inhib 54 | Apaf-1 inh conf 67 | Rh110 interf inh inactive | Fluor interf inh inactive
Cc1cc(=O)n(-c2ccc3ccccc3n2)[nH]1	Apaf1 inhib 86 | Apaf-1 inh conf inactive | Rh110 interf inh inactive
O=C1C(Nc2cccc(O)c2)=C(N2CCCCC2)C(=O)c2ccccc21	Apaf1 inhib 88 | Apaf-1 inh conf 91 | Rh110 interf inh inactive | Fluor interf inh inactive
CN(C)CCCNC(=O)CC1C[C@H](C(=O)N2CCOCC2)[C@@]2(CCC3CCCC3)c3[nH]c4ccccc4c3CCN2C1=O (stereo partly specified)	none
COc1ccc2c(c1)C(=O)N(c1ccccc1OC)C(=O)C2(C)C	none
CCOCCCNCC(O)c1ccccc1 (stereo unspecified)	none
COc1ccc(CC(=O)Oc2ccc(F)c(F)c2)cc1S(=O)(=O)N1CCOCC1	none
COc1ccc(C(c2c(C)[nH]n(-c3ccccc3)c2=O)c2c(C)[nH]n(-c3ccccc3)c2=O)cc1OC	Apaf1 inhib 97 | Apaf-1 inh conf inactive | Rh110 interf inh inactive
COc1ccc(Nc2ccc(OC)cc2)cc1	Apaf1 inhib 80 | Apaf-1 inh conf inactive | Rh110 interf inh inactive
Nc1cccc2cnccc12	Apaf1 inhib 67 | Apaf-1 inh conf inactive | Rh110 interf inh inactive
NC(=O)CC1Nc2cccc3cccc(c23)NC1=O (stereo unspecified)	Apaf1 inhib 98 | Apaf-1 inh conf inactive | Rh110 interf inh inactive
Clc1ccc(OCCSc2nnnn2C2CCCCC2)cc1	Apaf1 inhib 65 | Apaf-1 inh conf inactive | Rh110 interf inh inactive
CC[C@]12c3[nH]c4ccc(OC)cc4c3CCN1C(=O)C(CC(=O)NC/C=C(\C)CCC=C(C)C)C[C@@H]2C(=O)N1CCN(C(=O)c2ccco2)CC1 (stereo partly specified)	Apaf1 inhib 40 (no result: UBC13 polyUb) | Apaf-1 inh conf inactive | Rh110 interf inh inactive
Cc1c(CN(C)C(=O)/C=C/c2ccc([N+](=O)[O-])cc2)cnn1C	none
O=C(NNc1cc(N2CCCC2)nc(N2CCCC2)n1)c1ccc([N+](=O)[O-])cc1	Apaf1 inhib 98 | Apaf-1 inh conf 76 | Rh110 interf inh inactive | Fluor interf inh inactive
CC(C)(C)c1ccc(C(=O)NNc2cc(N3CCCCC3)nc(N3CCCCC3)n2)cc1	Apaf1 inhib 73 | Apaf-1 inh conf 44 | Rh110 interf inh inactive | Fluor interf inh inactive
O=C1C2=C(c3ccccc31)[N+](=O)[C@@H]1CCCC[C@@H]1N2[O-]	Apaf1 inhib 75 | Apaf-1 inh conf 66 | Rh110 interf inh inactive | Fluor interf inh inactive
O=C1C(NS(=O)(=O)c2ccccc2)=C(N2CCN(c3ccc(F)cc3)CC2)C(=O)c2ccccc21	none
COc1ccc(NC(=O)CCNC(=O)c2ccco2)cc1S(=O)(=O)N(C)C	none
CCN(c1ccccc1)S(=O)(=O)c1ccc(Cl)c(NC(=O)CN2CCN(C)CC2)c1	Apaf1 inhib 52 | Apaf-1 inh conf inactive | Rh110 interf inh inactive
CC(C)c1csc(CN2CCC(n3nccc3NC(=O)Cc3ccccc3)CC2)n1	none
N#CC1=C(N)Oc2n[nH]c(-c3cccs3)c2C1c1ccncc1 (stereo unspecified)	none
O=[N+]([O-])c1ccc(O)c(C=Nc2cccc3ccccc23)c1	Apaf1 inhib 88 | Apaf-1 inh conf inactive | Rh110 interf inh inactive
COc1cc(/C=C2/C(=N)N3C(=NC2=O)SN=C3S(C)(=O)=O)ccc1OS(=O)(=O)c1ccccc1	none
COc1ccc(Nc2nc(N3CCCC3)nc(N3CCCC3)n2)c(OC)c1	none
O=C(Nc1ccccc1)Nc1ccc(O)c2ccccc12	Apaf1 inhib 44 | Apaf-1 inh conf inactive | Rh110 interf inh inactive
COCC(C)OC(=O)c1c(N)n(CC(C)C)c2nc3ccccc3nc12 (stereo unspecified)	none
CCCCOc1ccc(C)cc1CN(CCO)CCO	none
Cc1cc(NC(=O)c2ccccc2)n(-c2nc3ccccc3[nH]2)n1	none
Cc1[nH]n(-c2ccccc2)c(=O)c1C(C[N+](=O)[O-])c1ccc(F)cc1 (stereo unspecified)	Apaf1 inhib 94 | Apaf-1 inh conf inactive | Rh110 interf inh inactive
CN(C)CCCNc1cc(O)c2ncccc2c1	Apaf1 inhib 77, UBC13 polyUb inconclusive | Apaf-1 inh conf 55 | Rh110 interf inh inactive | Fluor interf inh inactive
Cc1cc(C)cc(C(=O)Nc2ccc(N3CCN(C(=O)c4ccco4)CC3)cc2)c1	none
CC(C)Cc1nnc(NC(=O)CCC(=O)N2CCN(Cc3ccc(Cl)cc3)CC2)s1	none
CCc1nn(CC(=O)NCCCc2ccccc2)c(=O)c2cc3c(OC)cccc3n12	none
O=C(CSc1nnc(-c2ccc(F)cc2)n1CC1CCCO1)NCc1ccco1 (stereo unspecified)	Apaf1 inhib 54 | Apaf-1 inh conf inactive | Rh110 interf inh inactive
CN(C)CCCN(Cc1ccccc1)C(=S)Nc1ccc(SC(F)F)cc1	none
N/C(=N\OC(=O)c1ccc(Cl)cc1)c1cccnc1	none
COC(=O)NCC(c1ccco1)N1CCN(c2ccccc2)CC1 (stereo unspecified)	none

From PubChem BioAssay
